Measured values published in ChEMBL document CHEMBL4346661, “Design, synthesis and evaluation of novel diaryl-1,5-diazoles derivatives bearing morpholine as potent dual COX-2/5-LOX inhibitors and antitumor agents” (Eur J Med Chem, 2019).

Key:
B16-F10 [1] = experiment: Induction of apoptosis in mouse B16F10 cells assessed as late apoptosis cells at 6.25 uM incubated for 48 hrs in presence of apoptosis inhibitor z-VAD-fmk by Annexin-V-FITC/propidium iodide staining-based flow cytometric analysis (reference value: 3.13%); type: functional
B16-F10 [2] = experiment: Induction of cell cycle arrest in mouse B16F10 cells assessed as cell accumulation at G2 phase at 3.125 uM incubated for 48 hrs by propidium iodide staining-based flow cytometric analysis (reference value: 22.43%); type: functional
B16-F10 [3] = experiment: Induction of apoptosis in mouse B16F10 cells assessed as viable cells at 12.5 uM incubated for 48 hrs in presence of apoptosis inhibitor z-VAD-fmk by Annexin-V-FITC/propidium iodide staining-based flow cytometric analysis (reference value: 92.5%); type: functional; details: B16-F10, 48 h, read-out: Activity
B16-F10 [4] = experiment: Induction of apoptosis in mouse B16F10 cells assessed as early apoptosis cells at 12.5 uM incubated for 48 hrs in presence of apoptosis inhibitor z-VAD-fmk by Annexin-V-FITC/propidium iodide staining-based flow cytometric analysis (reference value: 3.83%); type: functional
[5] = molecular target: Prostaglandin G/H synthase 1 (Homo sapiens, UniProt P23219); experiment: Inhibition of COX1 (unknown origin) using arachidonic acid as substrate incubated for 10 mins by Ellman's reagent based COX-1/COX-2 ELISA assay
B16-F10 [6] = experiment: Induction of apoptosis in mouse B16F10 cells assessed as viable cells at 6.25 uM incubated for 48 hrs in presence of apoptosis inhibitor z-VAD-fmk by Annexin-V-FITC/propidium iodide staining-based flow cytometric analysis (reference value: 92.5%); type: functional; details: B16-F10, 48 h, read-out: Activity
B16-F10 [7] = experiment: Induction of cell cycle arrest in mouse B16F10 cells assessed as cell accumulation at G2 phase at 25 uM incubated for 48 hrs by propidium iodide staining-based flow cytometric analysis (reference value: 22.43%); type: functional
Homo sapiens = species on record: Homo sapiens; experiment: Selectivity index, ratio of IC50 for COX1 (unknown origin) to IC50 for COX2 (unknown origin)
Procedure, shortened: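 Ratio of COX-1 IC50 to COX-2 IC50, from human COX-1 and human COX-2 inhibitor screening assay kits. Each IC50 is the concentration giving 50% enzyme inhibition, taken as the mean of four determinations.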

B16-F10 [8] = experiment: Induction of apoptosis in mouse B16F10 cells assessed as late apoptosis cells at 3.125 uM incubated for 48 hrs by Annexin-V-FITC/propidium iodide staining-based flow cytometric analysis (reference value: 2.88%); type: functional
Procedure, shortened: (§1)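 F10 cells were exposed to 0, 3.125, 6.25, 12.5 or 25 µM for 48 h. Cells were stained with Annexin V/PI and read by flow cytometry. Data are mean ± SD of three independent experiments.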

B16-F10 [9] = experiment: Induction of cell cycle arrest in mouse B16F10 cells assessed as cell accumulation at G2 phase at 12.5 uM incubated for 48 hrs by propidium iodide staining-based flow cytometric analysis (reference value: 22.43%); type: functional
B16-F10 [10] = experiment: Induction of apoptosis in mouse B16F10 cells assessed as early apoptosis cells at 25 uM incubated for 48 hrs in presence of apoptosis inhibitor z-VAD-fmk by Annexin-V-FITC/propidium iodide staining-based flow cytometric analysis (reference value: 3.83%); type: functional
B16-F10 [11] = experiment: Induction of apoptosis in mouse B16F10 cells assessed as late apoptosis cells at 12.5 uM incubated for 48 hrs by Annexin-V-FITC/propidium iodide staining-based flow cytometric analysis (reference value: 2.88%); type: functional; procedure, shortened: as §1
B16-F10 [12] = experiment: Induction of apoptosis in mouse B16F10 cells assessed as necrosis cells at 6.25 uM incubated for 48 hrs in presence of apoptosis inhibitor z-VAD-fmk by Annexin-V-FITC/propidium iodide staining-based flow cytometric analysis (reference value: 0.558%); type: functional
B16-F10 [13] = experiment: Induction of apoptosis in mouse B16F10 cells assessed as viable cells at 25 uM incubated for 48 hrs in presence of apoptosis inhibitor z-VAD-fmk by Annexin-V-FITC/propidium iodide staining-based flow cytometric analysis (reference value: 92.5%); type: functional; details: B16-F10, 48 h, read-out: Activity
B16-F10 [14] = experiment: Induction of cell cycle arrest in mouse B16F10 cells assessed as cell accumulation at G2 phase at 6.25 uM incubated for 48 hrs by propidium iodide staining-based flow cytometric analysis (reference value: 22.43%); type: functional
B16-F10 [15] = experiment: Induction of apoptosis in mouse B16F10 cells assessed as early apoptosis cells at 3.125 uM incubated for 48 hrs in presence of apoptosis inhibitor z-VAD-fmk by Annexin-V-FITC/propidium iodide staining-based flow cytometric analysis (reference value: 3.83%); type: functional
B16-F10 [16] = experiment: Induction of cell cycle arrest in mouse B16F10 cells assessed as increase in cell accumulation at G2 phase at incubated for 48 hrs by propidium iodide staining-based flow cytometric analysis; type: functional
B16-F10 [17] = experiment: Induction of cell cycle arrest in mouse B16F10 cells assessed as cell accumulation at S phase at 25 uM incubated for 48 hrs by propidium iodide staining-based flow cytometric analysis (reference value: 14.16%); type: functional
B16-F10 [18] = experiment: Antitumor activity against mouse B16F10 cells implanted in nude mouse assessed as tumor weight at 40 mg/kg, ip administered once per 2 days for 14 days by caliper method (reference value: 1.24g); type: functional
Procedure, shortened: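 Nude mice were given 5×10^6 F10 cells subcutaneously in the right flank. At about 100 mm3, 24 mice were randomized into four groups of vehicle or compound. Dosing was intraperitoneal every two days for two weeks. Tumor volume was recorded every other day. Tumors were excised and weighed after the last treatment, and body weight was monitored.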

[19] = Metabolic stability in mouse B16F10 cells implanted in nude mouse plasma assessed as peak time at 40 mg/kg, ip measured after 24 to 48 hrs by HPLC analysis; type: ADME, organism-based; details: in vivo
Procedure, shortened: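 Tumor-bearing nude mice dosed intraperitoneally. Blood was taken from the eye 24 h later and centrifuged to plasma. The plasma was extracted with ethyl acetate and analysed by HPLC for compound peak retention time.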

B16-F10 [20] = experiment: Induction of apoptosis in mouse B16F10 cells assessed as necrosis cells at 12.5 uM incubated for 48 hrs in presence of apoptosis inhibitor z-VAD-fmk by Annexin-V-FITC/propidium iodide staining-based flow cytometric analysis (reference value: 0.558%); type: functional
B16-F10 [21] = experiment: Induction of apoptosis in mouse B16F10 cells assessed as necrosis cells at 12.5 uM incubated for 48 hrs by Annexin-V-FITC/propidium iodide staining-based flow cytometric analysis (reference value: 0.186%); type: functional; procedure, shortened: as §1
B16-F10 [22] = experiment: Induction of apoptosis in mouse B16F10 cells assessed as viable cells at 12.5 uM incubated for 48 hrs by Annexin-V-FITC/propidium iodide staining-based flow cytometric analysis (reference value: 94%); type: functional; details: B16-F10, 48 h, read-out: Activity; procedure, shortened: as §1
[23] = Toxicity in mouse B16F10 cells implanted in nude mouse assessed as change in body weight at 20 to 40 mg/kg, ip administered once per 2 days for 14 days; type: organism-based; details: in vivo
Procedure, shortened: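 Nude mice carried subcutaneous right-flank xenografts of 5×10^6 F10 cells. At about 100 mm3 tumor size they were randomized into groups of six (twenty-four mice, four groups): vehicle or 20 or 40 mg/kg, given intraperitoneally once every two days for two weeks. Body weight was tracked during treatment.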

B16-F10 [24] = experiment: Induction of apoptosis in mouse B16F10 cells assessed as necrosis cells at 25 uM incubated for 48 hrs in presence of apoptosis inhibitor z-VAD-fmk by Annexin-V-FITC/propidium iodide staining-based flow cytometric analysis (reference value: 0.558%); type: functional

Prostaglandin G/H synthase 1, sequence (P23219 whole entry): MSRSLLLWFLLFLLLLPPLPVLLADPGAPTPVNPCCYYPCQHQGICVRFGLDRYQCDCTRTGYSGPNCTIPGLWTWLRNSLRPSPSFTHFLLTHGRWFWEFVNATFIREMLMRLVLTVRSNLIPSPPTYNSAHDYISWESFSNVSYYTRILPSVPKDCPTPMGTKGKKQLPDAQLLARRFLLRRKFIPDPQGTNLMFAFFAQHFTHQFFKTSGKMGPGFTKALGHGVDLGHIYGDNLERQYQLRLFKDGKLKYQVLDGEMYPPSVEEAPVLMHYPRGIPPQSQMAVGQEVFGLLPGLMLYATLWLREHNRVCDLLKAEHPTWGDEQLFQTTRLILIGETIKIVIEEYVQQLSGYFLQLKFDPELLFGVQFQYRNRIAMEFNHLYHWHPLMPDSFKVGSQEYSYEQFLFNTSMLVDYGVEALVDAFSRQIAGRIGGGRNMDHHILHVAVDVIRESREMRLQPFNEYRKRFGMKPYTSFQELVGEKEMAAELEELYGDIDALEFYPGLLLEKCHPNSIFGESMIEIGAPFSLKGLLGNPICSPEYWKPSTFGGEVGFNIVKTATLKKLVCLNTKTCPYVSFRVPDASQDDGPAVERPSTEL

IC50 [5]: 32.1 µM
Ratio IC50 (Homo sapiens): 189
Retention_time [19]: 39.95 min
Compound: NS(=O)(=O)c1ccc(-n2nc(C(=O)NCCCN3CCOCC3)cc2-c2ccc(C(F)(F)F)cc2)cc1
Activity (B16-F10 [1]): 5.34%
Activity (B16-F10 [2]): 28.69%
viability at 12.5 µM (B16-F10 [3]): 84%
Activity (B16-F10 [4]): 6.13%
viability at 6.25 µM (B16-F10 [6]): 88.8%
Activity (B16-F10 [7]): 33.6%
Activity (B16-F10 [8]): 4.9%
Activity (B16-F10 [9]): 30.41%
Activity (B16-F10 [10]): 11.3%
Activity (B16-F10 [11]): 5.09%
Activity (B16-F10 [12]): 0.155%
viability at 25 µM (B16-F10 [13]): 78.8%
Activity (B16-F10 [14]): 31.04%
Activity (B16-F10 [15]): 4.31%
Activity (B16-F10 [16]): Dose-dependent effect
Activity (B16-F10 [17]): 12.87%
Activity (B16-F10 [18]): 0.48 g
Activity (B16-F10 [20]): 0.105%
Activity (B16-F10 [21]): 0.685%
viability at 12.5 µM (B16-F10 [22]): 73.7%
Activity [23]: Non-Toxic
Activity (B16-F10 [24]): 0.845%
